According to ChEMBL document CHEMBL3627703, “Synthetic, structural mimetics of the β-hairpin flap of HIV-1 protease inhibit enzyme function” (Bioorg Med Chem, 2015):
Calls of active or inactive are those of the source. No cut-off for these calls is given here.

Experiments:
[1] = biological target: Protease (Human immunodeficiency virus 1, UniProt Q9YQ12); test: Inhibition of recombinant HIV-1 protease expressed in Escherichia coli using Arg-Glu (EDANS)-Ser-Gln-Asn-Tyr-Pro-Ile-Val-Gln Lys(DABCYL)-Arg as substrate by spectrofluorometric analysis
Protease, sequence (Q9YQ12 whole entry): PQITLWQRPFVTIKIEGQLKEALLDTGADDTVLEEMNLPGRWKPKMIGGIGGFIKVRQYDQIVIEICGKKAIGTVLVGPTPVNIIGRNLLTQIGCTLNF
How it was run: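 Recombinant HIV-1 PR refolded from E. coli inclusion bodies, active concentration set by active-site titration, final 30–40 nM. Assay at 25 °C in 10 mM sodium acetate, 1 M NaCl, 2% DMSO, pH 5.0. Fluorogenic substrate at 16.7 μM, inhibitor 0–200 μM (20 mM DMSO stocks). Hydrolysis followed at excitation 340 / emission 490 nm. Ki from fitting to tight-binding competitive inhibition equations.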

[2] = test system: MT4; test: Cytotoxicity against human MT4 cells assessed as viable cells at 100 uM after 3 days by tryptan blue dye assay; format: cell-based; conditions: mt4, 72 h
How it was run: (§1)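 MT-4 cells seeded at 2 × 10⁵ cells/ml in RPMI with 10% heat-inactivated FBS, carrying carrier alone or inhibitor at 10, 50 or 100 μM (0.25% DMSO final), 37 °C, 5% CO₂. Viable cells counted by trypan blue exclusion after three days; triplicate.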

[3] = test system: Human immunodeficiency virus 1; test: Antiviral activity against HIV-1 infected in human TZM-bl cells assessed as inhibition of viral replication at 50 to 100 uM by luciferase reporter assay; format: functional, organism-based
[4] = test system: MT4; test: Cytotoxicity against human MT4 cells assessed as viable cells at 50 uM after 3 days by tryptan blue dye assay; format: cell-based; conditions: mt4, 72 h; how it was run: as §1

SMILES	Ki [1]	also measured
CC1=N[C@H](CC(C)C)C(=O)N(CC(=O)N2CCN(C(=O)OCc3ccccc3)CC2)c2cc(C(=O)O)ccc21	81 µM	
CC1=N[C@H](CC(C)C)C(=O)N(Cc2ccc(C(C)(C)C)cc2)c2cc(C(=O)O)ccc21	46 µM	
CCC(C)[C@@H]1N=C(C)c2ccc(C(=O)OC(C)(C)C)cc2N(Cc2ccc(C3CCCCC3)cc2)C1=O (single isomer, unassigned)	108 µM	
CC1=N[C@H](Cc2ccccc2)C(=O)N(Cc2ccc(C3CCCCC3)cc2)c2cc(C(=O)O)ccc21	72 µM	
CCCCCCCCCCNC(=O)CN1C(=O)[C@@H](CC(C)C)N=C(C)c2ccc(C(=O)O)cc21	11 µM	Activity [2]: Toxic; inhibition [3]: Active; Activity [4]: Non-toxic
CC1=N[C@@H](C)C(=O)Nc2cc(C(=O)O)ccc21	> 200 µM	
CC1=N[C@H](CC(C)C)C(=O)N(CC(C)C)c2cc(C(=O)O)ccc21	> 200 µM	
CC1=N[C@H](CC(C)C)C(=O)N(CC(=O)N2CCN(C(=O)OCC3c4ccccc4-c4ccccc43)CC2)c2cc(C(=O)OC(C)(C)C)ccc21	> 200 µM	
CC1=N[C@@H](Cc2ccccc2)C(=O)N(Cc2ccc(C3CCCCC3)cc2)c2cc(C(=O)OC(C)(C)C)ccc21	54 µM	
CC1=N[C@H](CC(C)C)C(=O)N(CC(=O)N2CCN(C(=O)OCc3ccccc3)CC2)c2cc(C(=O)OC(C)(C)C)ccc21	> 200 µM	
CCC(C)[C@@H]1N=C(C)c2ccc(C(=O)O)cc2N(Cc2ccc(C3CCCCC3)cc2)C1=O (single isomer, unassigned)	53 µM	
CC1=N[C@H](CC(C)C)C(=O)N(CC(=O)N2CCNCC2)c2cc(C(=O)O)ccc21	> 200 µM	
CC1=N[C@@H](CC(C)C)C(=O)Nc2cc(C(=O)OC(C)(C)C)ccc21	193 µM	
CCCCCCCCCCNC(=O)CN1C(=O)[C@@H](CC(C)C)N=C(C)c2ccc(C(=O)OC(C)(C)C)cc21	> 200 µM	
CC1=N[C@H](CC(C)C)C(=O)N(Cc2ccc(C(C)(C)C)cc2)c2cc(C(=O)OC(C)(C)C)ccc21	147 µM	
CC1=N[C@H](Cc2ccccc2)C(=O)Nc2cc(C(=O)O)ccc21	> 200 µM	
CC1=N[C@@H](Cc2ccccc2)C(=O)Nc2cc(C(=O)OC(C)(C)C)ccc21	64 µM	
CC1=N[C@H](CC(C)C)C(=O)N(Cc2ccccc2)c2cc(C(=O)OC(C)(C)C)ccc21	> 200 µM	
CC1=N[C@@H](C)C(=O)Nc2cc(C(=O)OC(C)(C)C)ccc21	> 200 µM	

SMILES	Ki [1]	also measured
CC1=N[C@@H](C)C(=O)N(Cc2ccc(C3CCCCC3)cc2)c2cc(C(=O)O)ccc21	56 µM	
CC1=N[C@H](CC(C)C)C(=O)N(Cc2ccc(-c3ccccc3)cc2)c2cc(C(=O)OC(C)(C)C)ccc21	62 µM	
CC1=N[C@H](CC(C)C)C(=O)N(CC(=O)NCCc2ccccc2)c2cc(C(=O)O)ccc21	75 µM	
CCCCCCNC(=O)CN1C(=O)[C@@H](CC(C)C)N=C(C)c2ccc(C(=O)OC(C)(C)C)cc21	> 200 µM	
CC1=N[C@H](CC(C)C)C(=O)N(Cc2ccncc2)c2cc(C(=O)OC(C)(C)C)ccc21	> 200 µM	
CC(C)C[C@H]1N=C(c2ccccc2)c2ccc(C(=O)O)cc2N(Cc2ccc(C3CCCCC3)cc2)C1=O	68 µM	
CC1=N[C@H](CC(C)C)C(=O)N(Cc2ccc(C3CCCCC3)cc2)c2cc(C(=O)OC(C)(C)C)ccc21	65 µM	
CC(C)C[C@H]1N=C(c2ccccc2)c2ccc(C(=O)OC(C)(C)C)cc2N(Cc2ccc(C3CCCCC3)cc2)C1=O	88 µM	
CC1=N[C@H](CC(C)C)C(=O)N(CC(=O)NCCc2ccccc2)c2cc(C(=O)OC(C)(C)C)ccc21	95 µM	
CC1=N[C@@H](CC(C)C)C(=O)N(Cc2ccc(C3CCCCC3)cc2)c2cc(C(=O)OC(C)(C)C)ccc21	76 µM	
CC1=N[C@H](CC(C)C)C(=O)N(Cc2ccc(C3CCCCC3)cc2)c2cc(C(=O)O)ccc21	19 µM	Activity [2]: Toxic; inhibition [3]: Active; Activity [4]: Non-toxic
CC1=N[C@H](CC(C)C)C(=O)N(Cc2ccc(-c3ccccc3)cc2)c2cc(C(=O)O)ccc21	21 µM	Activity [2]: Toxic; inhibition [3]: Active; Activity [4]: Non-toxic
CC1=N[C@H](CC(C)C)C(=O)N(CC(C)C)c2cc(C(=O)OC(C)(C)C)ccc21	89 µM	
CC1=N[C@@H](CC(C)C)C(=O)Nc2cc(C(=O)O)ccc21	> 200 µM	
CC1=N[C@H](CC(C)C)C(=O)N(CC(=O)N2CCN(C(=O)OCC3c4ccccc4-c4ccccc43)CC2)c2cc(C(=O)O)ccc21	49 µM	
CC1=NCC(=O)Nc2cc(C(=O)OC(C)(C)C)ccc21	> 200 µM	
CCC(C)[C@@H]1N=C(C)c2ccc(C(=O)O)cc2NC1=O (single isomer, unassigned)	158 µM	
CC1=N[C@@H](C)C(=O)N(Cc2ccc(C3CCCCC3)cc2)c2cc(C(=O)OC(C)(C)C)ccc21	88 µM	
CC1=N[C@@H](CC(C)C)C(=O)N(Cc2ccc(C3CCCCC3)cc2)c2cc(C(=O)O)ccc21	27 µM	

SMILES	Ki [1]	also measured
CC1=N[C@H](CC(C)C)C(=O)Nc2cc(C(=O)O)ccc21	> 200 µM	
CCC(C)[C@@H]1N=C(C)c2ccc(C(=O)OC(C)(C)C)cc2NC1=O (single isomer, unassigned)	> 200 µM	
CC1=N[C@@H](Cc2ccccc2)C(=O)Nc2cc(C(=O)O)ccc21	> 200 µM	
CC1=N[C@H](CC(C)C)C(=O)N(CC(=O)O)c2cc(C(=O)O)ccc21	> 200 µM	
CC1=N[C@H](CC(C)C)C(=O)Nc2cc(C(=O)OC(C)(C)C)ccc21	> 200 µM	
CCCCCCCCCCCCCCCCNC(=O)CN1C(=O)[C@@H](CC(C)C)N=C(C)c2ccc(C(=O)OC(C)(C)C)cc21	165 µM	
CC1=NCC(=O)N(Cc2ccc(C3CCCCC3)cc2)c2cc(C(=O)O)ccc21	85 µM	
CC1=N[C@H](Cc2ccccc2)C(=O)Nc2cc(C(=O)OC(C)(C)C)ccc21	88 µM	
CC1=N[C@H](CC(C)C)C(=O)N(Cc2ccncc2)c2cc(C(=O)O)ccc21	> 200 µM	
CC1=N[C@H](CC(C)C)C(=O)N(Cc2ccccc2)c2cc(C(=O)O)ccc21	> 200 µM	
CC1=N[C@H](Cc2ccccc2)C(=O)N(Cc2ccc(C3CCCCC3)cc2)c2cc(C(=O)OC(C)(C)C)ccc21	131 µM	
CC1=N[C@H](CC(C)C)C(=O)N(CC(=O)OC(C)(C)C)c2cc(C(=O)OC(C)(C)C)ccc21	119 µM	
CC1=NCC(=O)N(Cc2ccc(C3CCCCC3)cc2)c2cc(C(=O)OC(C)(C)C)ccc21	169 µM	
CC1=N[C@@H](Cc2ccccc2)C(=O)N(Cc2ccc(C3CCCCC3)cc2)c2cc(C(=O)O)ccc21	47 µM	
CC1=NCC(=O)Nc2cc(C(=O)O)ccc21	199 µM	
CCCCCCNC(=O)CN1C(=O)[C@@H](CC(C)C)N=C(C)c2ccc(C(=O)O)cc21	75 µM	
CC1=N[C@H](CC(C)C)C(=O)N(CC(=O)N2CCN(C(=O)OC(C)(C)C)CC2)c2cc(C(=O)OC(C)(C)C)ccc21	143 µM	
CCCCCCCCCCCCCCCCNC(=O)CN1C(=O)[C@@H](CC(C)C)N=C(C)c2ccc(C(=O)O)cc21	11 µM	Activity [2]: Toxic; inhibition [3]: Active; Activity [4]: Toxic
